Bioassay records (PubChem BioAssay)
Only some compounds are listed: those with a hit (about 3.3% of all), similar ones and a draw of the others.
PglD DTNB = C. jejuni PglD acetyltransferase inhibitors, primary screen, biochemical, DTNB colorimetric, single point | purified PglD enzyme, DTNB colorimetric CoA detection | inhibition, % at 12.5 µM | 360,000 tested, 0.098% active; in the data active = inhibition above about 16%, passing the limit was not always enough; inconclusive = no clear call, values can overlap the other calls
E-selectin induc = E-selectin induction in HUVECs, primary screen, imaging, HUVEC, immunofluorescence imaging, single point; P16581; normalized: neutral wells 0, TNF-alpha wells 100; activation, % at 7.58 µM; 260,000 tested, 0.37% active; AID 686992, 2013;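 active = mean E-selectin-positive cell signal at least 10% of the positive control, reached in at least 60% of replicates, without over 20% cell loss; inconclusive = no rule given, readout overlaps actives, possibly toxicity-flagged; inactive = the rest, including those meeting only one limit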
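Material: HUVEC primary endothelial cells; Amount: 3,000 cells per well; Dosing: single concentration; Medium: EGM-2 growth medium on 0.1% gelatin-coated wells; Read-out basis: percent E-selectin-positive cells; Signal: immunofluorescence imaging; Control set: TNF-alpha, DMSO.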
DENV2 CPE rescue = inhibitors of DENV2 cytopathic effect, primary screen, cell-based, plate reader, single concentration. DENV2-infected cells, cytopathic effect rescue. CPE inhibition, % at 9.99 µM. AID 651640, 2012. 350,000 tested, 1.7% active; in the data active = CPE inhibition above about 20%, passing the limit was not always enough; inconclusive = no clear call, values can overlap the other calls; tested in BHK-21 cells;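 note: 0% = median of neutral control wells and 100% = median of positive control wells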
XiGFP reactiv = activators of inactive X chromosome reactivation, primary screen, imaging, XiGFP fibroblasts, GFP high-content imaging, set 2 | XiGFP mouse fibroblasts, % GFP-positive cells imaging, 3 d; cells co-treated with 5-aza-dC sensitizer; scaled so ellipticine positive control = 100% | activation, % at 7.58 µM | 360,000 tested, 0.055% active;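 active = mean normalized replicate activation at least 10% and every replicate at or above 10%; inconclusive = only one of the two criteria met; inactive = mean below 10% and not all replicates reach 10%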;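 note: 0% = median of on-plate neutral control wells and 100% = ellipticine 6 µM median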
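Material: XiGFP fibroblasts, SV40-immortalized; Buffer or medium: DMEM containing 5-aza-dC; Compound dosing: single point; Times: 3 days compound exposure.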
Statin myotox sup = suppressors of statin myotoxicity in C2C12 myotubes, primary screen, cell-based, single point, plate reader. 330,000 tested, 0.78% active. rescue of ATP level, % at 7.49 µM. C2C12 myotubes + simvastatin, ATP luminescence, 48 h; scaled: DMSO 0, geranylgeraniol control 100;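 active = mean ATP rescue above about 67%, or every replicate alone reaching that limit, limit read from the data, passing the limit was not always enough; inconclusive = no clear call, values can overlap the other calls; inactive = mean under the limit and some replicate under it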;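 note: myotubes were challenged with 10 µM simvastatin during compound exposure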
FGF22 binding = binders of human FGF22 protein, primary screen, FGF22 synaptogenesis inhibitor project, biophysical, thermal shift, single point. activity (Tm shift, normalised), % at 9.99 µM. Fibroblast growth factor 22 (Homo sapiens), Q9HCT0. recombinant FGF22 thermal shift, SYPRO orange fluorescence; percent of sucrose octasulfate shift, DMSO zero. 340,000 tested, 1.5% active;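 active = mean Tm shift, scaled 0 neutral to 100 positive control, at about 1.3% or above, every replicate too, limit read from the data; inconclusive = no clear call, values can overlap the other calls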
Target sequence (Q9HCT0 whole entry, looked up): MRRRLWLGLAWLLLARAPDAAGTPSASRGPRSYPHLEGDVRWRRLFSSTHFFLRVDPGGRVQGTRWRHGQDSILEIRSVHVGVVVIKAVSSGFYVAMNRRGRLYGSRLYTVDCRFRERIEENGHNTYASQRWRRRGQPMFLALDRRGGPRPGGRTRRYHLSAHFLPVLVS
* marks the source's active call; other numbers are inactive results; ! = not confirmed by another sample.

CCCNC(=O)[C@H]1[C@H](CO)[C@H]2Cn3c(ccc(C4=CCCC4)c3=O)[C@@H]1N2C(=O)CC was read as PglD DTNB -2, E-selectin induc 0, DENV2 CPE rescue -3, XiGFP reactiv 0, Statin myotox sup -16 and FGF22 binding 0.
Cc1noc(C)c1NC(=O)Nc1cccc2c1O[C@H](CN(C)C(=O)Nc1cccc3ccccc13)[C@@H](C)CN([C@H](C)CO)C2=O was read as PglD DTNB 16*, E-selectin induc 0, DENV2 CPE rescue -2, XiGFP reactiv 0, Statin myotox sup 0 and FGF22 binding -1.
`CC(C)NC(=O)N1[C@@H](CO)[C@@H](c2ccccc2)C12CN(Cc1ccc(F)cc1)C2` gave E-selectin induc 0, DENV2 CPE rescue -5, XiGFP reactiv 0 and FGF22 binding 0.
Cc1ccc(S(=O)(=O)N[C@@H]2CC[C@@H](CC(=O)N3CCC(Cc4ccccc4)CC3)O[C@@H]2CO)cc1 was read as PglD DTNB -1, E-selectin induc 0, DENV2 CPE rescue 8, XiGFP reactiv 0, Statin myotox sup 0 and FGF22 binding 0.
COC(=O)[C@H](CC(C)C)NS(=O)(=O)c1ccccc1 was read as PglD DTNB 0, E-selectin induc 0, DENV2 CPE rescue 2, XiGFP reactiv 0, Statin myotox sup 80* and FGF22 binding 0.
For C[C@H]1CN([C@@H](C)CO)C(=O)c2cc(NC(=O)Nc3ccc(F)cc3)ccc2O[C@H]1CN(C)S(=O)(=O)c1cccs1 the results were PglD DTNB -1, E-selectin induc 26*, DENV2 CPE rescue 9, XiGFP reactiv 0, Statin myotox sup -75 and FGF22 binding 0.
`Cc1c(C(=O)NCc2cccnc2)oc2ccc(S(=O)(=O)N3CC(C)CC(C)C3)cc12` (stereo not given) gave PglD DTNB -3, DENV2 CPE rescue 21*, XiGFP reactiv 0, Statin myotox sup -2 and FGF22 binding 0.
C[C@H](CCC(=O)O)[C@H]1CC[C@H]2[C@@H]3CC[C@@H]4C[C@H](O)CC[C@]4(C)[C@H]3C[C@H](O)[C@]12C was read as PglD DTNB -1, E-selectin induc 0, DENV2 CPE rescue 30*!, XiGFP reactiv 0, Statin myotox sup 9 and FGF22 binding -1.
Screening C[C@H]1CN([C@@H](C)CO)C(=O)Cc2cc(NC(=O)Nc3ccc(F)cc3)ccc2O[C@H]1CN(C)Cc1ccc(-c2ccccc2)cc1 returned PglD DTNB 5, E-selectin induc 1, DENV2 CPE rescue 50*, XiGFP reactiv 0, Statin myotox sup 2 and FGF22 binding 1.
C[C@H](CO)N1C[C@H](C)[C@@H](CN(C)S(=O)(=O)c2cccs2)Oc2ccc(NC(=O)Cc3ccccc3)cc2C1=O was read as PglD DTNB -1, E-selectin induc inconclusive, DENV2 CPE rescue 4, XiGFP reactiv 0, Statin myotox sup -9 and FGF22 binding 0.
`CC(O)CNC1c2ccccc2CC1O` (stereo not given) gave PglD DTNB -3, E-selectin induc 0, DENV2 CPE rescue 63*, XiGFP reactiv 0 and Statin myotox sup 3.
For CN(C)c1ccc(C=c2c3ccccc3n3c2cc(-c2ccc(Cl)cc2)[n+]3C)cc1 the results were E-selectin induc 122*, DENV2 CPE rescue 20, XiGFP reactiv 0 and FGF22 binding 0.
Screening CC(C)CC#Cc1ccc2c(c1)O[C@H](CN(C)Cc1ccc(F)cc1)[C@H](C)CN([C@@H](C)CO)S2(=O)=O returned PglD DTNB 0, DENV2 CPE rescue 16, XiGFP reactiv 1, Statin myotox sup -107 and FGF22 binding 0.
CC(C)NC(=O)N(C)C[C@@H]1OCCCC[C@H](C)Oc2ccc(NC(=O)CCC(F)(F)F)cc2C(=O)N([C@@H](C)CO)C[C@H]1C was read as PglD DTNB 4, E-selectin induc 0, DENV2 CPE rescue 1, XiGFP reactiv 0 and FGF22 binding 0.
For O=C(Cn1cnc2c(cnn2-c2ccccc2)c1=O)c1ccc(Cl)cc1 the results were PglD DTNB 1, E-selectin induc 0, DENV2 CPE rescue -4, XiGFP reactiv 0, Statin myotox sup 143* and FGF22 binding 0.
Screening C[C@H]1CN([C@@H](C)CO)C(=O)c2cc(C3=CCCCC3)cnc2O[C@H]1CN(C)Cc1cccc(F)c1 returned PglD DTNB -4, E-selectin induc 1, DENV2 CPE rescue 5, XiGFP reactiv 0 and FGF22 binding 0.
`NC(=O)C(Cc1ccccc1)N1C(=O)c2ccccc2C1=O` (stereo not given) gave PglD DTNB -2, E-selectin induc 3, DENV2 CPE rescue inconclusive, XiGFP reactiv 0, Statin myotox sup -2 and FGF22 binding 0.
CSCCC(NC(=O)c1ccc(C(C)(C)C)cc1)C(=O)O (stereo not given) was read as DENV2 CPE rescue 3, XiGFP reactiv 0 and FGF22 binding 44*.
Screening CCN(CC)C(=O)c1scc2c1OCCO2 returned PglD DTNB 2 and Statin myotox sup 120*.
For CCOc1cc(/C=N/NC(=O)c2cccnc2)ccc1OCC(=O)N(C)C the results were DENV2 CPE rescue -6, XiGFP reactiv 0 and FGF22 binding 44*.
For CN1C(=O)c2cc(NC(=O)c3ccccc3F)ccc2OC[C@H]2O[C@@H](CC(=O)NCc3ccc4c(c3)OCO4)CC[C@H]21 the results were PglD DTNB 1, E-selectin induc 0, DENV2 CPE rescue -1, XiGFP reactiv 0, Statin myotox sup 5 and FGF22 binding 1.
For CCOn1c(=O)c(-c2cccc([N+](=O)[O-])c2)[n+]([O-])c2ccccc21 the results were DENV2 CPE rescue 3, XiGFP reactiv 0 and FGF22 binding 44*.
For S=C(Nc1ccccc1)N1CCN(c2ccccc2)CC1 the results were PglD DTNB -2, E-selectin induc 0, DENV2 CPE rescue -2, XiGFP reactiv 0 and Statin myotox sup 3.
Screening Cc1noc(C)c1NC(=O)Nc1ccc2c(c1)C(=O)N([C@@H](C)CO)C[C@@H](C)[C@H](CN(C)CC1CCCCC1)OCCCC[C@H](C)O2 returned PglD DTNB 2, E-selectin induc 1, DENV2 CPE rescue -2, XiGFP reactiv -1 and FGF22 binding 0.
For CC(C)NC(=O)N1CCCCN2[C@H](C1)[C@H](c1ccc(C#CC3CC3)cc1)[C@@H]2CO the results were PglD DTNB -5, E-selectin induc 0, DENV2 CPE rescue -10, XiGFP reactiv 0, Statin myotox sup 32 and FGF22 binding 0.
Screening C(=C\c1sc(Nc2ccccc2)n[n+]1-c1ccccc1)/c1ccccc1 returned PglD DTNB 2, E-selectin induc 0, DENV2 CPE rescue 52*, XiGFP reactiv 0, Statin myotox sup 2 and FGF22 binding 0.
